Screening results as filed in PubChem.
Most compounds without a hit are left out; they make up all but 1.8% or so of the library.
PABP polyA inh: blocks human PABP binding to poly(A) RNA. P11940. fluorescence polarization. calls only at 35 µM. hit rate 1% among 290,000. AID 2014;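 further: calls also rest on retests at 20 µM and on dose response follow-up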
MT1-MMP act inh: inhibitors of human MT1-MMP activation | AID 651647 | P50281 | HT1080 RFP-PRO-GFP cells, GFP/RFP ratio fluorescence, overnight; percent of plate control window, DMSO zero | hit rate 0.061% among 360,000 | GFP/RFP ratio change, % at 20 µM;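 active means GFP/RFP ratio change of at least 30% with cell ATP level not reduced by more than half and red fluorescence within 50% of control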
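Read-out: GFP/RFP fluorescence ratio; Test system: RFP-PRO-GFP reporter HT1080 cells; Compound dosing: single-point 20 µM compound, 1% DMSO; Times: overnight compound exposure at 37 °C.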
SKN-1 inh: inhibitors of C. elegans SKN-1. AID 624304. C. elegans VP596 Pgst-4::GFP/RFP ratio, acrylamide-induced, 24 h. hit rate 0.49% among 360,000. inhibition, % at 21.8 µM;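 active means interference check ratio from 0.5 to 1.5 plus GFP to RFP signal ratio inhibition reaching or exceeding a fixed threshold, cut at about 30% in these data, passing the limit was not always enough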
eIF4H inh: inhibitors of RNA binding by human eIF4H. eIF4H fluorescence polarization binding assay. inhibition, % at 35 µM. hit rate 0.94% among 290,000;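 further: calls also rest on retests at 20 µM and on dose response follow-up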
MLLE-PAM2 inh: inhibitors of microRNA-mediated deadenylation, human PABP1 MLLE binding. P11940. hit rate 0.36% among 360,000. inhibition, % at 20 µM. GST-MLLE / FITC-PAM2 fluorescence polarization; in the data active means inhibition above about 35%, passing the limit was not always enough;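 further: plate controls were DMSO wells with GST-MLLE for no effect and wells lacking GST-MLLE protein for full effect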
* marks the source's active call; other numbers are inactive results; i = inactive; ? = inconclusive; . = not tested or not shown; + = active, no number. Unless noted, how the calls were made is not given here.

SMILES	PABP polyA inh	MT1-MMP act inh	SKN-1 inh	eIF4H inh	MLLE-PAM2 inh
COc1ccccc1NC(=O)c1ccc2c(c1)N(CC#N)C(=O)C(C)(C)O2	i	1.3	-17.2	2.1	7.0
O=C1CCCC2=C1C(c1ccco1)Nc1ccc3ccccc3c12 (stereo unspecified)	+	-2.2	-0.6	80.5*	-3.7
CCCCCCn1c(N2CCN(c3cccc(Cl)c3)CC2)nc2c1c(=O)[nH]c(=O)n2C	i	4.1	37.8*	-0.2	-6.2
COC(=O)N/N=C/c1ccc(OC(=O)/C=C/c2ccco2)cc1	+	-3.5	7.4	?	-3.4
CC(=O)c1c(N2CCN(Cc3ccccc3)CC2)nc(=S)n(-c2ccccc2)c1C	+	-6.9	-4.8	53.7*	-7.7
Cc1ccc2c(c1)N(C(=O)CCC(=O)NCc1ccccn1)CC(C)O2 (stereo unspecified)	i	-0.2	4.1	-8.2	1.9
COc1ccc(-c2nn(CC(=O)Nc3ccc(Cl)c(Cl)c3)c(=O)c3ccccc23)cc1	i	-0.3	38.5*	-10.2	19.1
O=C(CSC1=NCCS1)Nc1ccccc1F	i	0.0	-1.7	-0.7	42.8*
O=C(Cc1cccs1)OCC(=O)c1ccco1	i	6.3	3.9	23.5	23.9
N#C/C(=C(\O)Cc1ccccc1)c1nc2ccccc2[nH]1	i	3.5	4.0	1.6	-2.2
O=C(NC1CCCCC1)c1nc(C2CCNCC2)oc1-c1ccccc1	.	1.9	6.3	.	7.1
O=C(CN1C(=O)c2ccccc2C1=O)c1ccccc1	i	2.8	16.6	-0.3	7.3
COc1ccc(C(=O)NN2CCCCC2)cc1OC	i	5.9	5.5	15.9	1.8
CCOC(=O)CN1CC23C=CC(O2)C(C(=O)NCc2cccs2)C3C1=O (stereo unspecified)	i	5.2	37.4*	1.2	4.6
O=C(C[C@H]1CC[C@@H]2[C@H](COC[C@H](O)CN2Cc2cccc(C(F)(F)F)c2)O1)NCCc1ccccc1	.	4.2	14.4	.	.
Cc1cc(=O)[nH]c(SCC(=O)N2CCCc3ccccc32)n1	i	10.5	1.9	-5.0	24.0
Cc1cc(/C=C(\C#N)C(=O)Nc2ccc(F)cc2)c(C)n1-c1ccc(N2CCOCC2)c([N+](=O)[O-])c1	i	3.8	38.5*	3.9	-8.1
Cc1cccn2cc(CNc3ccccc3)nc12	i	1.0	-8.4	7.0	2.0
Cc1ccc(CSc2nc3ccccc3cc2C=O)cc1	i	2.1	41.7*	-3.4	-1.6
O=C1N/C(=C/c2cccn2-c2ccc(F)cc2)C(=O)N1Cc1ccccc1F	i	5.5	-11.7	-5.9	-12.7
CCCCOC(=O)c1ccc(NC(=O)/C=C/c2cccs2)cc1	i	-4.6	37.4*	-10.0	-6.9
O=C(c1cccc(S(=O)(=O)NCc2ccccc2)c1)N1CCN(c2ccccc2)CC1	.	-6.1	-2.9	.	1.3
Cc1ccc(-c2nnn(CC(=O)NCC3CC3)n2)o1	i	0.9	-7.3	-13.3	6.7
N/C(=N\OC(=O)c1ccoc1)c1ccc(Br)cc1	i	2.1	62.8*	1.5	2.9
CC(COc1ccccc1)N(CCCl)Cc1ccccc1 (stereo unspecified)	+	1.2	-1.5	+	4.6
SMILES	PABP polyA inh	MT1-MMP act inh	SKN-1 inh	eIF4H inh	MLLE-PAM2 inh
CCN(CC)c1ccc(C(=S)N2CCN(c3ccccc3)CC2)cc1	i	-4.2	32.3*	11.1	22.5
O=C(Cc1cnn(-c2ccccc2)c1)c1ccc(O)c(O)c1O	+	12.0	9.1	85.5*	20.5
C=CCOCC(O)Cn1c(N2CCCC2)nc2c1c(=O)[nH]c(=O)n2C (stereo unspecified)	i	1.8	-8.6	-11.4	12.1
O=C(CC(Sc1ccccc1)c1cccs1)c1ccco1 (stereo unspecified)	i	-2.1	7.9	-4.0	36.8*
CCC(C)[C@H](NC(=O)C1CC(=O)N(c2ccc3c(c2)OCO3)C1)C(=O)NC1CCCCC1 (stereo partly specified)	?	-13.4	6.1	?	48.9*
O=C(CN1C(=O)NC2(CCCCC2)C1=O)Oc1ccc2c(C(F)(F)F)cc(=O)oc2c1	.	-9.2	-6.5	.	44.5*
